From ChEMBL document CHEMBL1125745, “Unsaturated and carbocyclic nucleoside analogues: synthesis, antitumor, and antiviral activity” (J Med Chem, 1991) come the findings set out here.

SMILES strings stand for the structures.

The test system of assay [1] is L1210. In words: Inhibitory activity against murine leukemia L1210 cells. It is filed as functional, cell-based. The note with it: Mus musculus.
The species entered for assay [2] is Mus musculus. The assay can be described thus: Concentration that reduces Friend murine leukemia virus titer by 50%. In kind it is functional, organism-based. The method in brief: (§1)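 SC-1 cells (1 × 10^4/well) were pretreated with polybrene, infected 2 h at 37 °C with F-MuLV or R-MuLV in EMEM-5 with 8 µg/mL polybrene, washed, and refed with analogue for 72 h. They were then UV-irradiated and overlaid with XC cells (2 × 10^5) for 48 h, fixed and stained with crystal violet. Multinucleated cells were counted and EC50 was taken by linear regression versus untreated cultures.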

The species entered for assay [3] is Mus musculus. In words: Cytotoxicity was evaluated. In kind it is functional. The method in brief: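 SC-1 cells (1 × 10^4 cells/mL) were seeded, incubated overnight at 37 °C, refed with EMEM-10 and given diluted analogue in triplicate for 72 h at 37 °C. Cells were trypsinized and counted in a Coulter counter. The mean of three wells gave percent of control count, and IC50 was calculated by linear regression.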

Assay [4] is filed under the species Mus musculus. In words: Concentration that reduces Rauscher murine leukemia virus titer by 50%. In kind it is functional, organism-based. Summed up: as §1
Assay [5] in a line: Selectivity index is the ratio of IC50 to EC50 of F-MuLV. In kind it is functional.
Assay [6] in a line: Selectivity index which is the ratio of IC50 to EC50 of R-MuLV. In kind it is functional.
The next assay has as its system MC-38. In words: Cytotoxicity was evaluated against C38 solid tumor of mouse at 500 ug/disk. In kind it is functional. On the set-up: unit not given beside the values. The method in brief:
(§2)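 Disk zone assay: analogue dilutions on 6.5 mm paper disks were placed on dishes with a 0.8% agar bottom layer and a 0.44% soft-agar top layer of tumor cells (≤1 × 10^5/plate) in Fishers-CMRL-1066 with 12% horse serum. Plates were incubated 6-10 days and the inhibition zone was measured by microscope; 200 zone units = 6 mm.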

Assay [7] has as its system L1210. In words: Cytotoxicity was evaluated against L1210 leukemia cell line at 500 ug/disk. It is filed as functional, Mus musculus. The method in brief:
as §2

The nature of assay [8]: Cytotoxicity was evaluated against low malignancy line at 500 ug/disk. It is filed as functional. Summed up: as §2
For the next assay, the system named is PO3. In words: Cytotoxicity was evaluated against PO3 cell line at 1000 ug/disk.

In turn, `Nc1ccn(CC#CCO)c(=O)n1` showed an IC50 in the assay with L1210 [1] of more than 550 µM.
Compound `NC1=NC(Cl)c2c(ncn2CC#CCCl)N1` (stereo not given) gave an IC50 in the assay with L1210 [1] of 39 µM.
The compound `Nc1nc(O)c2ncn(C/C=C\CO)c2n1` showed an IC50 in the assay with L1210 [1] of 680 µM.
Turning to `Nc1ncnc2c1ncn2CCCCCl`, in the assay on L1210 [1], the IC50 was more than 440 µM.
For `Nc1nc(O)c2ncn(C=C=CCO)c2n1`, in the assay with L1210 [1], the IC50 was more than 350 µM.
In the assay on L1210 [1], `Nc1ncnc2c1ncn2C/C=C/CO` gave an IC50 of 125 µM.
Same read-out and setting: next, `Cc1cn(C=C=CCO)c(=O)[nH]c1=O`: 100 µM; `Nc1ccn(C/C=C\CO)c(=O)n1`: more than 1000 µM; `NC1=NC(N)c2c(ncn2CC#CCO)N1` (stereo not given): 200 µM.
Compound `Nc1ccn(C/C=C/CO)c(=O)n1` registered an IC50 in the assay with L1210 [1] of more than 550 µM.
With `Nc1ccn([C@H]2CC[C@@H](CO)O2)c(=O)n1` [ZALCITABINE], the EC50 was determined as 23 µM in the assay filed under Mus musculus [2] and 13.8 µM in the assay listed under Mus musculus [4]. The compound also yielded an IC50 in the assay filed under Mus musculus [3] of more than 100 µM. The results for the SI in assay [5] and in assay [6] were more than 4.4 and more than 7.3, respectively.
For `Cc1cn(CC#CCCl)c(=O)[nH]c1=O`, the values for the Cytotoxicity (with MC-38; in the assay with L1210 [7]; in assay [8]) were 630, 520 and 610, respectively. This compound also had an IC50 in the assay with L1210 [1] of 140 µM.
On to `Nc1ncnc2c1ncn2/C=C\CCO`, for which the EC50 in the assay listed under Mus musculus [2] was found to be 194 µM; in the assay filed under Mus musculus [4], 160 µM. The 50% inhibitory concentration (IC50) was 200 µM in the assay on L1210 [1] and more than 300 µM in the assay listed under Mus musculus [3]. For the same compound, the SI in assay [5] is more than 1.6; in assay [6], more than 1.9.
`Cc1cn(C/C=C\CO)c(=O)[nH]c1=O` yielded a concentration for half-maximal inhibition (IC50) in the assay on L1210 [1] of more than 1000 µM.
The same measure, in the same setting: next, `Nc1nc(O)c2ncn(C3C=CCO3)c2n1` (stereo not given): more than 350 µM.
The same measure, in the same setting: as for `Nc1nc(O)c2ncn(C/C=C/CO)c2n1`, the figure is 200 µM.
On to `Nc1ccn(C/C=C/CCl)c(=O)n1`, for which the Cytotoxicity came to 520 with L1210 [7], 370 in assay [8] and 550 in the assay on PO3. Further, the IC50 in the assay on L1210 [1] amounted to 50 µM.
With `O=c1[nH]c(=O)n2c3c1ncn3CC=CC2`, the IC50 in the assay with L1210 [1] is more than 1000 µM.
As to `NC1=NC(Cl)c2c(ncn2C/C=C/CCl)N1` (stereo not given), the values for the Cytotoxicity (with MC-38; in the assay with L1210 [7]; in assay [8]) were 700, 800 and 600, respectively. The same compound showed an IC50 with L1210 [1] of 39 µM.
In the assay on L1210 [1], `Cc1cn(CC#CCO)c(=O)[nH]c1=O` displayed an IC50 of more than 500 µM.
Turning to `Nc1ncnc2c1ncn2[C@H]1CC[C@@H](CO)O1`, the EC50 in the assay filed under Mus musculus [2] is 1 µM; in the assay filed under Mus musculus [4], 2.6 µM. The compound also displayed an IC50 in the assay filed under Mus musculus [3] of 83.8 µM. For the same compound, the SI is 83.8 in assay [5] and 32.2 in assay [6].
`N=c1ncn2c3c1ncn3CC=CC2` gave an IC50 with L1210 [1] of more than 1000 µM.
Take `Cc1cn([C@H]2C[C@H](N=[N+]=[N-])[C@@H](CO)O2)c(=O)[nH]c1=O` [ZIDOVUDINE]: the EC50 amounted to 0.035 µM in the assay filed under Mus musculus [2] and 0.046 µM in the assay listed under Mus musculus [4]. This compound also gave an IC50 in the assay listed under Mus musculus [3] of 594 µM. The SI in [5] is 17000; in assay [6], 12900.
For the compound `Nc1ccn([C@@H]2O[C@H](CO)[C@@H](O)[C@@H]2O)c(=O)n1` [CYTARABINE], the IC50 in the assay on L1210 [1] is 0.08 µM.
In the case of `NC(=O)c1ncn([C@@H]2O[C@H](CO)[C@@H](O)[C@H]2O)n1` [RIBAVIRIN], the EC50 in the assay filed under Mus musculus [2] was determined as 8.3 µM; in the assay filed under Mus musculus [4], 32.1 µM. Further, 52 µM corresponded to half-maximal inhibition in the assay listed under Mus musculus [3] (IC50). In addition, the figures for the SI in assay [5] and in [6] were 6.3 and 1.6, respectively.
On to `Nc1ncnc2c1ncn2/C=C/CCO`, for which the EC50 in the assay filed under Mus musculus [2] was 127 µM; in the assay listed under Mus musculus [4], 181 µM. Besides, the IC50 with L1210 [1] amounted to 100 µM; in the assay filed under Mus musculus [3] it was 304 µM. For the same compound, the SI in [5] is 2.4; in [6] it was 1.7.
In the case of `Nc1ncnc2c1ncn2C/C=C/CCl`, the Cytotoxicity in the assay with MC-38 stood at 600; with L1210 [7], 630; in assay [8], 400. In addition, half-maximal inhibition in the assay with L1210 [1] (IC50) required 45 µM.

By IC50 is commonly meant the concentration needed to halve the response being measured. One may read the EC50 as the concentration that produces a half-maximal response.
